Measured values: the M2OR odorant receptor database

Assays:
Conditions in all cases: stereoisomer not certain
[1] = biological target: T1, UniProt Q8VGZ2
T1 sequence (whole entry): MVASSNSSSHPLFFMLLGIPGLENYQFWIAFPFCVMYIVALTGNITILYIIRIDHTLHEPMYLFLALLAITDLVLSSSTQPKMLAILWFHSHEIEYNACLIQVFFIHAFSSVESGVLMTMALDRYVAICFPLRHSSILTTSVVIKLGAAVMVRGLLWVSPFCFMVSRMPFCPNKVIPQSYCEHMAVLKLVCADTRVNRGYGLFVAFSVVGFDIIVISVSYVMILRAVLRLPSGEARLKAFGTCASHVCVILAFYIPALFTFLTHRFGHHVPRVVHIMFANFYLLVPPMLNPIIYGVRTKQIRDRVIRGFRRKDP
Method in brief: (§1)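 Values were gathered from published papers (main text and supplementary material), with extra details requested from the original authors when needed, and checked for typos and inconsistencies. Each receptor–molecule pair is called responsive (active) if the original authors judged the measured signal statistically different from baseline, and non-responsive (inactive) otherwise. Assay methods varied by source, often transient mammalian cell-line luciferase assays. Recorded details include cell line, G-protein, co-transfected protein and tags.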

[2] = biological target: T2, UniProt Q8VGZ7
T2 sequence (whole entry): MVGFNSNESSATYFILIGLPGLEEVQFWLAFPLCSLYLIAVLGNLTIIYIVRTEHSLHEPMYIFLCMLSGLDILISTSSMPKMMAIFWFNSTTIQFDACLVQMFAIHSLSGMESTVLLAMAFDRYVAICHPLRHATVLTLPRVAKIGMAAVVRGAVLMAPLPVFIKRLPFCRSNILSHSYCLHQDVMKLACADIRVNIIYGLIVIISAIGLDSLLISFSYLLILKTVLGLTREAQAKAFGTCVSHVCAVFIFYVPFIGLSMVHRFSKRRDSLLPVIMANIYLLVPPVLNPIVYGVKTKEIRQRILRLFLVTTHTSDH
Method in brief: as §1

[3] = biological target: T3, UniProt Q8VH16
T3 sequence (whole entry): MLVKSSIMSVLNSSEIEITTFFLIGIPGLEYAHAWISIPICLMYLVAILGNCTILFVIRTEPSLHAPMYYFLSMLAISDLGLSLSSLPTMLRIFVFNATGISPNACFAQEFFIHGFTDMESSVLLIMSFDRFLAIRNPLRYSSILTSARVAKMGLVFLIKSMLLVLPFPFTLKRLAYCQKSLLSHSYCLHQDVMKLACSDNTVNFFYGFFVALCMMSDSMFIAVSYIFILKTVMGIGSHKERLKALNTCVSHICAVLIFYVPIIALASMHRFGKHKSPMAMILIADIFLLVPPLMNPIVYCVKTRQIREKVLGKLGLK
Method in brief: as §1

[4] = biological target: T4, UniProt Q8VH20
T4 sequence (whole entry): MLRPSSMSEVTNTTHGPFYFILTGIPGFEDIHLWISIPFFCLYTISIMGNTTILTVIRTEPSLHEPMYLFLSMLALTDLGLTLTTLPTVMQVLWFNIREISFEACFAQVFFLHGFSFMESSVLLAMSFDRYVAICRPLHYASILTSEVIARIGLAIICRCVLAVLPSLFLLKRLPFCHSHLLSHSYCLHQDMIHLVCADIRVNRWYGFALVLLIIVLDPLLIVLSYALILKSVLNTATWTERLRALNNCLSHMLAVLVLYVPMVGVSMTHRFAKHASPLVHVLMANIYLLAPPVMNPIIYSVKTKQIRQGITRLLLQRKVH
Method in brief: as §1

[5] = biological target: T5, UniProt Q8VH21
T5 sequence (whole entry): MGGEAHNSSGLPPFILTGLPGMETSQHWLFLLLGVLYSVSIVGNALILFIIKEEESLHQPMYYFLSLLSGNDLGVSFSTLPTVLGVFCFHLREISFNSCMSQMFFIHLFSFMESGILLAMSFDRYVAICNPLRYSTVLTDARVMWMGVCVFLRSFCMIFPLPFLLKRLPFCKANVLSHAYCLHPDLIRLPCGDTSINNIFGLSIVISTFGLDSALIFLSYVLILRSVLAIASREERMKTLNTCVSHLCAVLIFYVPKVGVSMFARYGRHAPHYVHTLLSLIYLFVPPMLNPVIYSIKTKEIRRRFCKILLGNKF
Method in brief: as §1

[6] = biological target: T6, UniProt Q920P1
T6 sequence (whole entry): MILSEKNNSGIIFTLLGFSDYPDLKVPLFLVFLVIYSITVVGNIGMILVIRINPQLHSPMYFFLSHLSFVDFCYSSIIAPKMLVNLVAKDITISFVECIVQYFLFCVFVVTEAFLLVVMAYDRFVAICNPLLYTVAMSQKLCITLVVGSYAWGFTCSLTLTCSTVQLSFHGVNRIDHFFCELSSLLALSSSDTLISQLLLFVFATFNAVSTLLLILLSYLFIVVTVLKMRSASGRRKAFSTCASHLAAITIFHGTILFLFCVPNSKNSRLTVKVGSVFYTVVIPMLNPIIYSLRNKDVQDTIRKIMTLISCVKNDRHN
Method in brief: as §1

Row | Compound | odorant receptor agonist call [1] | odorant receptor agonist call [2] | odorant receptor agonist call [3] | odorant receptor agonist call [4] | odorant receptor agonist call [5] | odorant receptor agonist call [6]
1 | CCCCCCCCCC=CC=O | inactive | inactive | inactive | inactive | inactive | –
2 | Cc1ccc(C(C)C)cc1 | inactive | inactive | inactive | inactive | inactive | –
3 | CC1(C)CC(=O)CC(=O)C1 | inactive | inactive | inactive | inactive | inactive | –
4 | COc1ccccc1 | inactive | inactive | inactive | inactive | inactive | –
5 | CCCCCCCOC(=O)C(C)C | inactive | inactive | inactive | inactive | inactive | –
6 | CC(=O)OCCc1ccccc1 | inactive | inactive | inactive | inactive | inactive | –
7 | COc1nccnc1C | inactive | inactive | inactive | inactive | inactive | –
8 | Cc1ccc2c(c1)OCC(=O)CO2 | inactive | inactive | inactive | inactive | inactive | –
9 | CCc1occc(=O)c1O | inactive | inactive | inactive | inactive | inactive | –
10 | Cc1c(C)c(C)c(C=O)c(C)c1C | inactive | inactive | inactive | inactive | inactive | –
11 | C=CC(=C)CCC=C(C)CCC=C(C)C | inactive | inactive | inactive | inactive | inactive | –
12 | CCCCCC(C)O (configuration not stated) | inactive | inactive | inactive | inactive | inactive | –
13 | CC(CC=O)CCCC(C)(C)O (configuration not stated) | inactive | inactive | inactive | inactive | inactive | –
14 | CCCCCC(=Cc1ccccc1)C(OC)OC | inactive | inactive | inactive | inactive | inactive | –
15 | CSSCc1ccco1 | inactive | inactive | inactive | inactive | inactive | –
16 | COC(OC)c1ccccc1 | inactive | inactive | inactive | inactive | inactive | –
17 | C1CCOC1 | inactive | inactive | inactive | inactive | inactive | –
18 | CCCCCCCCC=CC=O | inactive | inactive | inactive | inactive | inactive | –
19 | CCCO | inactive | inactive | inactive | inactive | inactive | –
20 | CCc1nccnc1CC | inactive | inactive | inactive | inactive | inactive | –
21 | CSSSC | inactive | inactive | inactive | active | inactive | –
22 | CCc1ccccc1O | inactive | inactive | inactive | inactive | inactive | –
23 | OCCCCCCCCCO | inactive | inactive | inactive | inactive | inactive | –
24 | CC=Cc1ccc(OC)cc1 | inactive | inactive | inactive | inactive | inactive | –

Row | Compound | odorant receptor agonist call [1] | odorant receptor agonist call [2] | odorant receptor agonist call [3] | odorant receptor agonist call [4] | odorant receptor agonist call [5] | odorant receptor agonist call [6]
25 | CNc1ccccc1C(=O)OC | inactive | inactive | inactive | inactive | inactive | –
26 | O=C(OCc1ccccc1)c1ccccc1O | inactive | inactive | inactive | inactive | inactive | –
27 | Cc1ccccc1OC(=O)C(C)C | inactive | inactive | inactive | inactive | inactive | –
28 | CCC(C)O (configuration not stated) | inactive | inactive | inactive | inactive | inactive | –
29 | CC(=O)C=CC1=C(C)CCCC1(C)C | inactive | inactive | inactive | inactive | inactive | –
30 | CC(=O)OC1(C)CCC23CC1C(C)(C)C2CCC3C (configuration not stated) | active | inactive | inactive | active | inactive | –
31 | CCCCCCCCCCCO | inactive | inactive | inactive | inactive | inactive | –
32 | C=C(C)C1CCC(C)C(O)C1 (configuration not stated) | inactive | inactive | inactive | inactive | inactive | –
33 | CCSCC | inactive | inactive | inactive | inactive | inactive | –
34 | COc1cc(C=O)cc(OC)c1O | – | – | – | – | – | inactive
35 | CCCC=O | inactive | inactive | inactive | inactive | inactive | –
36 | CC(=O)C1(C)CC2=C(CCCC2(C)C)CC1C (configuration not stated) | inactive | inactive | inactive | inactive | inactive | –
37 | C=CCc1ccc(OCC)c(OC)c1 | – | – | – | – | – | inactive
38 | CCC=CCCCCC=O | inactive | inactive | inactive | active | inactive | –
39 | COc1nccnc1C(C)C | inactive | inactive | inactive | inactive | inactive | –
40 | CCOC(=O)C(C)CC (configuration not stated) | inactive | inactive | inactive | inactive | inactive | –
41 | CCCCCOC(=O)CC | inactive | inactive | inactive | inactive | inactive | –
42 | CCCCCOC(=O)CCC | inactive | inactive | inactive | inactive | inactive | –
43 | CC(C)CCN | inactive | inactive | inactive | inactive | inactive | –
44 | COc1cnccn1 | inactive | inactive | inactive | inactive | inactive | –
45 | CCCCCC(C=O)=Cc1ccccc1 | inactive | inactive | inactive | inactive | inactive | –
46 | CCCCCCC(C)O (configuration not stated) | inactive | inactive | inactive | inactive | inactive | –
47 | OCC=Cc1ccccc1 | inactive | inactive | inactive | inactive | inactive | –
